CXCR6 inh: CXCR6 receptor inhibitors, primary screen, cell-based, beta-arrestin, luminescence, CHO-K1 PathHunter, 1536-well | C-X-C chemokine receptor type 6 (Homo sapiens), O00574 | inhibition, % at 20 µM | 360,000 tested, 0.36% active | AID 602244, 2012; in the data active = inhibition above about 34%, passing the limit was not always enough;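 note: antagonist mode with CXCL16 agonist at 10 nM final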
EBI2 block: EBI2 receptor antagonists, beta-arrestin recruitment, primary screen, cell-based, luminescence, 7a,25-OHC stimulation, uHTS; inhibition, % at 5 µM; AID 651636, 2012; 360,000 tested, 0.81% active; G-protein coupled receptor 183 (Homo sapiens), P32249; 7a,25-OHC stimulated; in the data active = inhibition above about 38%;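 note: enzyme fragment complementation signal reports receptor beta-arrestin coupling in cells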
APJ antagonist: antagonists of human apelin receptor APJ, primary screen, CHO-K1 cells, beta-arrestin complementation, luminescence | AID 2521, 2010 | inhibition, % at 20 µM | 330,000 tested, 0.32% active;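 active = inhibition above about 40% at 20 µM, limit read from the data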;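 note: cells challenged with 10 nM apelin-13 agonist together with compound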
CCR6 antagonist: CCR6 receptor antagonists, primary screen, cell-based, CHO-K1, luminescence, beta-arrestin, uHTS; CHO-K1 CCR6 PathHunter beta-arrestin, CCL20-stimulated; inhibition, % at 20 µM; 340,000 tested, 0.49% active;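 active = compounds whose inhibition of the agonist-driven luminescence signal at 20 µM reaches about 50%, limit read from the data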;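 note: cells stimulated with CCL20 at 14 nM final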
Target sequence (P51684 whole entry, looked up): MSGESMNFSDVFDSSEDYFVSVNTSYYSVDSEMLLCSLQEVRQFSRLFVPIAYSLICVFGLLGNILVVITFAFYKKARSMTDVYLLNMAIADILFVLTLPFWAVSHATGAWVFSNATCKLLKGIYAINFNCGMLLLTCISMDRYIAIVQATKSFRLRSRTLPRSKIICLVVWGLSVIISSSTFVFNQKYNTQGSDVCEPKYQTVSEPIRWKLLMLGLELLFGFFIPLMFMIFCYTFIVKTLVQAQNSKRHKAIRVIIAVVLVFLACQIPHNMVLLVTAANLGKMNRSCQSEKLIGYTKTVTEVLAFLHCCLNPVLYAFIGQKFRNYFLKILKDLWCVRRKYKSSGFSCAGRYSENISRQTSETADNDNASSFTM
APJ agonist: agonists of human apelin receptor APJ, primary screen, CHO-K1 cells, PathHunter beta-arrestin, luminescence; P35414; 0% DMSO wells, 100% apelin; activation, % at 20 µM; 330,000 tested, 0.11% active;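 active = activation more than six SD over the plate average, tested at 20 µM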
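Incubation: overnight seeding, 90 min compound at 25 °C, 1 h detection; test system: PathHunter CHO-K1 APJ (AGTRL-1) beta-arrestin reporter cells; amount: 1000 cells/well; doses: one dose, 20 µM compound, 1% DMSO; measured by: beta-gal luminescence; measure: agonist-driven arrestin binding to APJ; benchmarks: negative DMSO alone, positive Apelin-13 at 10 nM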
Large screens that a line does not name were inactive. In the library only some 1.5% were active in any assay of this set; here they are far more common.

COc1ccc(/C=N/N2C(=O)CSC2=S)cc1	none
COc1cccc(N(CC(=O)N2CCCCCC2)S(C)(=O)=O)c1	none
O=C(CSc1nnc(Cn2c(=O)sc3ccccc32)n1-c1ccccc1)N1CCOCC1	none
N#Cc1c(N2CCN(C(=O)c3ccccc3)CC2)nc(-c2ccccc2)c2c1CCCC2	CCR6 antagonist 50
Cc1cc(/C=N/n2c(COc3ccccc3C)nc3ccccc3c2=O)c(O)c([N+](=O)[O-])c1	CCR6 antagonist 58.5
O=C(CCl)c1ccc2c(c1)CCN2C(=O)C1CC1	none (no result: CXCR6 inh, EBI2 block, CCR6 antagonist)
Cc1ccc(OCC(=O)NNC(=S)NC(=O)C(C)(C)C)c(Br)c1	CCR6 antagonist 58.8
CN(C)c1ccc(C=C2SC(=S)NC2=O)cc1	none (no result: APJ antagonist, APJ agonist)
Nc1nc(SCC(=O)c2ccc([N+](=O)[O-])cc2)n[nH]1	none
O=C1Nc2ccc(Br)cc2/C1=C/C(=O)c1ccccc1	EBI2 block 78.8 (no result: APJ antagonist, CCR6 antagonist, APJ agonist)
CCSC1=NC(C)(C)C=C(/C=C/c2ccc(Cl)cc2Cl)N1	CCR6 antagonist 66.4
Cc1ccc(NCCC(=O)c2ccccc2)cc1Cl	none
O=C(CSc1nc(-c2ccc(F)cc2)nc2c1Cc1ccccc1O2)Nc1cccc(C(=O)O)c1	CCR6 antagonist 52 (no result: APJ antagonist, APJ agonist)
CCCc1cc(C(=O)N2CCC(N3CCC(C(=O)NC(C)C)CC3)CC2)n(C)n1	none
OC(CNCCc1ccc(C(F)(F)F)cc1)COC(c1ccccc1)c1ccccc1 (stereo not drawn)	CCR6 antagonist 60
O=C(NC1CCCC1)C(c1ccccc1F)N(C(=O)c1ccco1)C1CCCC1 (stereo not drawn)	none
CC(=O)c1ccc(Oc2ccc(C(C)=O)cc2)cc1	none
CC(OC(=O)c1ccc(S(C)(=O)=O)c([N+](=O)[O-])c1)C(=O)NC1C2CC3CC(C2)CC1C3 (stereo not drawn)	EBI2 block 65 (no result: APJ antagonist, CCR6 antagonist, APJ agonist)
CCCCCCCCCC[N+](C)(C)CC/C=C1/c2ccccc2Sc2ccc(Cl)cc21	CXCR6 inh 48.8
O=C1CC(C(=O)Nc2ccc(Cl)cc2[N+](=O)[O-])C2(CCCCC2)O1 (stereo not drawn)	CCR6 antagonist 57
CC1=NN(c2nc(N)nc(/C(C#N)=C/c3ccc([N+](=O)[O-])o3)n2)C(C)(C)C1	CCR6 antagonist 53.0 (no result: APJ antagonist, APJ agonist)
CSc1ccc(/C=C/C(=O)Nc2ccccc2)cc1	none
COC(=O)c1cc(NC(=O)CSc2nnc(N)s2)ccc1Cl	none
Cc1ccc(S(=O)(=O)NC(=O)NN2CCCCCC2)cc1	none
COc1cc2nc(C3CCC3)nc(N3CCN(c4ccccn4)CC3)c2cc1OC	EBI2 block 52.5
CN(C)c1ccc(N=Nc2ccccc2C(=O)OCC(=O)NCC2CCCCC2)cc1	CCR6 antagonist 53.6
COc1cc(C(=O)N2CCN(c3ccccn3)CC2)cc(OC)c1OC	none
CCOC(=O)N1CCN(C(=O)c2ccc(Cn3c(=S)[nH]c4cc(OCC)c(OCC)cc4c3=O)cc2)CC1	APJ agonist 27
Cc1ccc(C(=O)Nc2cccc3cccnc23)cc1Br	none
Cc1ccccc1OCc1nc2ccccc2c(=O)n1/N=C/c1c[nH]c2ccccc12	none
CN(C)c1ccc(/C=C/c2ccc3c4ccccc4ccc3[n+]2-c2ccccc2)cc1	CXCR6 inh 62.3, EBI2 block 45.5, CCR6 antagonist 83.2 (no result: APJ antagonist, APJ agonist)
CCN(CC)S(=O)(=O)c1ccc2c(c1)C(=NO)c1cc(S(=O)(=O)N(CC)CC)ccc1-2	EBI2 block 50
Cc1onc(-c2ccccc2)c1-c1nnc(-c2ccccc2C(F)(F)F)o1	none
CN1/C(=C/C(=O)c2nc(S(C)(=O)=O)ncc2Cl)C(C)(C)c2ccccc21	EBI2 block 58
COc1ccc(NS(=O)(=O)c2cc([N+](=O)[O-])ccc2N/N=C/c2c(C)[nH]c3ccccc23)cc1	CCR6 antagonist 57.7 (no result: APJ antagonist, APJ agonist)
COc1ccccc1CNC(=O)COC(=O)c1cc(C)oc1C	none
Cc1cccc(NS(=O)(=O)c2ccc(C(=O)N3CC(C)OC(C)C3)cc2)c1C (stereo not drawn)	none
C[C@@H](C(=O)NCCc1c[nH]c2ccccc12)[C@@H]1C[C@@]1(C)[C@@H](NC(=O)OCc1ccccc1)c1ccccc1	EBI2 block 75.3
CC(C)(C)c1nnc(N/N=C/c2ccccc2O)n(N)c1=O	EBI2 block 81
COc1cccc(NC(=O)CSc2nnc(Cn3c(=O)sc4ccccc43)n2C)c1	none
O=C1C=C(c2ccccc2)C(=O)N1Nc1ccccc1	none (no result: CCR6 antagonist)
N#C/C(=C\c1ccc(O)cc1)c1nc2ccccc2o1	APJ antagonist 45
Cn1c(C(=O)NCc2cccs2)cc2c(=O)n(C)c3ccccc3c21	none
O=C(CCl)c1ccc2c(c1)CCN2C(=O)C1CCCCC1	CCR6 antagonist 53.0
Cc1ccccc1NC(=S)Nc1cccc2cnccc12	APJ agonist 16.3
O=C(CN1C(=O)c2ccccc2S1(=O)=O)c1ccc(F)c(F)c1	none
O=C(NCc1cccnc1)/C(=C/c1ccc(-c2ccc(Cl)cc2)o1)S(=O)(=O)c1ccccc1	EBI2 block 54.4
CCOC(=O)c1ccc(N=c2sc(C(=O)OC)cc(=O)n2Cc2ccco2)cc1	EBI2 block 58
COc1ccc2c(c1)c1nnc(SCC(=O)N3CCCCC3C)nc1n2C (stereo not drawn)	none (no result: APJ antagonist, APJ agonist)
Cc1ccc(NN2C(=O)C=C(c3ccc(Cl)cc3)C2=O)cc1	EBI2 block 46
CC1OC2CC(=O)OC2C2=C1C(=O)c1c(O)cccc1C2=O (stereo not drawn)	CXCR6 inh 79 (no result: APJ antagonist, CCR6 antagonist, APJ agonist)
CN(C)c1ccc(/C=N/N=C2/NC(=O)/C(=C/c3ccc([N+](=O)[O-])cc3)S2)cc1	CCR6 antagonist 52.6
CCSc1nnc(NC(=O)c2cnccn2)s1	none (no result: CXCR6 inh, EBI2 block)
CC(C)(C)NS(=O)(=O)c1ccc(Oc2ncc(C(F)(F)F)cc2Cl)cc1	none
O=c1nc2s/c(=C\c3ccc(-c4ccccc4[N+](=O)[O-])o3)c(=O)n2nc1-c1ccccc1	CCR6 antagonist 57.6 (no result: APJ antagonist, APJ agonist)
Oc1[nH]c2ccccc2c1N=Nc1ccccc1	none
COc1cc(N2C(=O)C=CC2=O)c(OC)cc1Cl	CXCR6 inh 75 (no result: CCR6 antagonist)
COc1cccc(OC)c1C(=O)OCC(=O)NCC1CCCCC1	none (no result: APJ antagonist, CCR6 antagonist, APJ agonist)
COc1ccc(NC(=O)CN2C(=O)/C(=C3\SC(=S)N(CCC(=O)O)C3=O)c3ccccc32)cc1	CCR6 antagonist 55
O=[N+]([O-])c1ccc(-c2cnc3ccccc3n2)cc1	none
C=CCOc1cccc(C(=O)/C=C2/C(=O)Nc3ccccc32)c1	EBI2 block 84.4

Source: PubChem BioAssay
